Measurements gathered from unrelated publications.
Target: Serine/threonine-protein kinase 24 (STK24, Homo sapiens, UniProt Q9Y6E0)

CNC(=O)[C@@H]1CC[C@@H](n2c(-c3ccc4cnccc4c3)nc3ccc(C(=O)NCc4cccc(C(N)=O)c4)cc32)C1 — remaining binding (binding; competition with immobilised ligand; 1 µM): 100%
CN(C)c1nccc(-c2cnn3ncccc23)n1 — remaining binding (binding; 1 µM): 100%
CS(=O)(=O)NCC[C@H](NC(=O)c1cncc2c1cnn2-c1ccc(F)cc1)c1ccnc(S(C)(=O)=O)c1 — remaining binding (cell-free assay; competition with immobilised ligand; 1 µM): 100%
C[C@@H]1CCN(c2nccc(-c3cnn4ncccc34)n2)C1 — remaining binding (binding; 1 µM): 63%
O=C(Nc1c[nH]nc1C(=O)NC1CCNCC1)c1cc(F)cc(F)c1 — remaining binding (binding; competition with immobilised ligand; 1 µM): 91%
FC(F)(F)Oc1cccc(-c2cnc3ccc(-c4ccncc4)nn23)c1 — remaining binding (cell-free assay; competition with immobilised ligand; 5 µM): 86%
Cc1cnc(Nc2ccc(C(=O)N3CCC(N4CCCC4)CC3)cc2)nc1-c1cc2ccccc2s1 — remaining binding (binding; competition with immobilised ligand; 1 µM): 84%
COc1cnc(Nc2cccc(S(N)(=O)=O)c2)nc1N1CCN(c2ccccc2)CC1 — remaining binding (binding; competition with immobilised ligand; 1 µM): 82%
O=C(c1ccc(Nc2ncc(Cl)c(-c3ccc(Cl)s3)n2)cc1)N1CCC(N2CCCC2)CC1 — remaining binding (binding; competition with immobilised ligand; 1 µM): 44%
COc1ccnn2ncc(-c3ccnc(N(C)C)n3)c12 — remaining binding (binding; 1 µM): 100%
CCN1CCN(Cc2ccc(C(=O)Nc3ccc(C)c(Oc4ccc5c(c4)CC(=O)N5)c3)cc2C(F)(F)F)CC1 — remaining binding (binding; competition with immobilised ligand; 1 µM): 94%
O=C(NCc1ncc(C(F)(F)F)cc1Cl)c1ccc2c(c1)C1(CCS(=O)(=O)CC1)[C@@H](C1CC1)N2S(=O)(=O)c1ccc(F)cc1 — remaining binding (cell-free assay; competition with immobilised ligand; 1 µM): 100%
c1cnn2ncc(-c3ccnc(N4CCC45COC5)n3)c2c1 — remaining binding (binding; 1 µM): 74%
Cc1nc(Cc2cccc(C(F)(F)F)c2)sc1-c1ccc(C(N)=O)nc1 — remaining binding (cell-free assay; competition with immobilised ligand; 1 µM): 100%
N[C@H]1CCN(c2nccc(-c3cnn4ncccc34)n2)C1 — remaining binding (binding; 1 µM): 83%
O=C(NS(=O)(=O)c1ccc(NCC2CCOCC2)c([N+](=O)[O-])c1)c1ccc(N2CCN(Cc3ccc(C(F)(F)F)cc3-c3ccc(Cl)cc3)CC2)cc1Oc1cnc2[nH]ccc2c1 — remaining binding (cell-free assay; competition with immobilised ligand; 1 µM): 100%
CN(C)c1nccc(-c2cnc3ncccn23)n1 — remaining binding (binding; 1 µM): 94%
O=C(c1ccc(Nc2ncc(Cl)c(-c3cc4ccccc4s3)n2)cc1)N1CCC(N2CCCC2)CC1 — remaining binding (binding; competition with immobilised ligand; 1 µM): 92%
O=C(NC[C@@H]1[C@H]2CN(C(=O)OCc3cc(C(F)(F)F)cc(C(F)(F)F)c3)C[C@@H]12)c1ccc2[nH]nnc2c1 — remaining binding (cell-free assay; competition with immobilised ligand; 1 µM): 90%
